This passage reports ED50, Max reversal and EC50 results from ChEMBL document CHEMBL1135836, “Cyclodextrin-derived host molecules as reversal agents for the neuromuscular blocker rocuronium bromide: synthesis and structure-activity relationships” (J Med Chem, 2002).

Type in all cases: functional
Assay [1] relates to Cavia porcellus. The assay is described as follows: In vivo reversal activity versus ~90% block by rocuronium in guinea pig. In a few lines: (§1)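 Male Dunkin-Hartley guinea pigs (600-900 g), anaesthetized ip with pentobarbitone 10 mg/kg plus urethane 1000 mg/kg, tracheotomized and ventilated. Continuous iv rocuronium infusion (~10 nmol kg-1 min-1) was raised to a steady 85-90% block. Increasing iv doses of agent were given cumulatively. ED50 = 50% recovery versus preblock twitch, by regression. Mean ± SEM of at least two experiments, or one.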

Assay [2] deals with Cavia porcellus. The assay is described as follows: In vivo reversal activity versus ~90% block by rocuronium in guinea pig, expressed as % of maximum reversal at 0.5 umol/kg conc. An outline of the steps:
as §1

The species entered for assay [3] is Mus musculus. The assay is described as follows: In vitro reversal activity versus ~90% block by rocuronium in isolated mouse hemidiaphragm, expressed as % of maximum reversal at 3.6 uM conc.
The species entered for assay [4] is Mus musculus. The assay is described as follows: In vitro reversal activity versus ~90% block by rocuronium in isolated mouse hemidiaphragm, expressed as effective conc.
In assay [5] the test system is Cavia porcellus. As to the kind of experiment: In vivo reversal activity versus ~90% block by rocuronium in guinea pig, expressed as % of maximum reversal at 16 umol/kg conc. In a few lines: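 Male Dunkin-Hartley guinea pigs (600-900 g) anaesthetized ip with pentobarbitone 10 mg/kg plus urethane 1000 mg/kg, tracheotomized and artificially ventilated. Continuous iv rocuronium bromide infusion (~10 nmol kg-1 min-1) raised until steady-state twitch block of 85-90%. Increasing single iv doses of reversal agent given by a separate catheter. Max reversal is peak twitch recovery versus preblock height at highest dose tested; means ± SEM, n ≥ 2 or single experiment.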

For assay [6], the species on record is Mus musculus. As to the kind of experiment: In vitro reversal activity versus ~90% block by rocuronium in isolated mouse hemidiaphragm, expressed as % of maximum reversal at 18 uM conc.
The species entered for assay [7] is Mus musculus. As to the kind of experiment: In vitro reversal activity versus ~90% block by rocuronium in isolated mouse hemidiaphragm, expressed as % of maximum reversal at 5.4 uM conc.

A value given as a limit tells only on which side of the number the result lay.

Consider `O=S(=O)([O-])CCSCC1O[C@@H]2O[C@@H]3C(CSCCS(=O)(=O)[O-])O[C@H](O[C@@H]4C(CSCCS(=O)(=O)[O-])O[C@H](O[C@@H]5C(CSCCS(=O)(=O)[O-])O[C@H](O[C@@H]6C(CSCCS(=O)(=O)[O-])O[C@H](O[C@@H]7C(CSCCS(=O)(=O)[O-])O[C@H](O[C@@H]8C(CSCCS(=O)(=O)[O-])O[C@H](O[C@@H]9C(CSCCS(=O)(=O)[O-])O[C@H](O[C@H]1C(O)C2O)C(O)C9O)C(O)C8O)C(O)C7O)C(O)C6O)C(O)C5O)C(O)C4O)C(O)C3O.[Na+].[Na+].[Na+].[Na+].[Na+].[Na+].[Na+].[Na+]` (some centres undefined), for which, in the assay on Cavia porcellus [1], the ED50 was 0.05 µmol/kg. The Max reversal with Cavia porcellus [2] was found to be 92.8%; in the assay listed under Mus musculus [3], 95.6%. Also, in the assay filed under Mus musculus [4], the EC50 stood at 3.6 µM.

In the case of `O=C([O-])CSCC1O[C@@H]2O[C@@H]3C(CO)O[C@H](O[C@@H]4C(CO)O[C@H](O[C@@H]5C(CO)O[C@H](O[C@@H]6C(CO)O[C@H](O[C@@H]7C(CO)O[C@H](O[C@@H]8C(CO)O[C@H](O[C@@H]9C(CO)O[C@H](O[C@H]1C(O)C2O)C(O)C9O)C(O)C8O)C(O)C7O)C(O)C6O)C(O)C5O)C(O)C4O)C(O)C3O.[Na+]` (some centres undefined), the ED50 in the assay on Cavia porcellus [1] was 5.79 µmol/kg. The values for the Max reversal with Cavia porcellus [5] and in the assay listed under Mus musculus [6] were 96.5% and 28.9%, respectively. Besides, in the assay listed under Mus musculus [4], the EC50 was 60.8 µM.

As to `O=C([O-])CSCC1O[C@@H]2O[C@@H]3C(CSCC(=O)[O-])O[C@H](O[C@@H]4C(CSCC(=O)[O-])O[C@H](O[C@@H]5C(CSCC(=O)[O-])O[C@H](O[C@@H]6C(CSCC(=O)[O-])O[C@H](O[C@@H]7C(CSCC(=O)[O-])O[C@H](O[C@@H]8C(CSCC(=O)[O-])O[C@H](O[C@@H]9C(CSCC(=O)[O-])O[C@H](O[C@H]1C(O)C2O)C(O)C9O)C(O)C8O)C(O)C7O)C(O)C6O)C(O)C5O)C(O)C4O)C(O)C3O.[Na+].[Na+].[Na+].[Na+].[Na+].[Na+].[Na+].[Na+]` (some centres undefined), in the assay with Cavia porcellus [1], the ED50 is 0.1 µmol/kg. Also, the Max reversal in the assay on Cavia porcellus [2] is listed as 103.3%; in the assay listed under Mus musculus [3] it was 93.8%. In addition, the EC50 in the assay filed under Mus musculus [4] was determined as 1.2 µM.

For the compound `O=C([O-])Cc1cccc(SCC2O[C@@H]3O[C@@H]4C(CO)O[C@H](O[C@@H]5C(CO)O[C@H](O[C@@H]6C(CO)O[C@H](O[C@@H]7C(CO)O[C@H](O[C@@H]8C(CO)O[C@H](O[C@@H]9C(CO)O[C@H](O[C@@H]%10C(CO)O[C@H](O[C@H]2C(O)C3O)C(O)C%10O)C(O)C9O)C(O)C8O)C(O)C7O)C(O)C6O)C(O)C5O)C(O)C4O)c1.[Na+]` (some centres undefined), in the assay with Cavia porcellus [1], the ED50 was 1.67 µmol/kg. Further, the values for the Max reversal in the assay with Cavia porcellus [5] and in the assay listed under Mus musculus [6] were 92.8% and 30.4%, respectively. For the same compound, in the assay filed under Mus musculus [4], the EC50 is more than 18 µM.

As to `O=C([O-])CCc1cccc(SCC2O[C@@H]3O[C@@H]4C(CSc5cccc(CCC(=O)[O-])c5)O[C@H](O[C@@H]5C(CSc6cccc(CCC(=O)[O-])c6)O[C@H](O[C@@H]6C(CSc7cccc(CCC(=O)[O-])c7)O[C@H](O[C@@H]7C(CSc8cccc(CCC(=O)[O-])c8)O[C@H](O[C@@H]8C(CSc9cccc(CCC(=O)[O-])c9)O[C@H](O[C@@H]9C(CSc%10cccc(CCC(=O)[O-])c%10)O[C@H](O[C@@H]%10C(CSc%11cccc(CCC(=O)[O-])c%11)O[C@H](O[C@H]2C(O)C3O)C(O)C%10O)C(O)C9O)C(O)C8O)C(O)C7O)C(O)C6O)C(O)C5O)C(O)C4O)c1.[Na+].[Na+].[Na+].[Na+].[Na+].[Na+].[Na+].[Na+]` (some centres undefined), the median effective dose (ED50) in the assay on Cavia porcellus [1] came to 22.8 µmol/kg. The Max reversal in the assay with Cavia porcellus [5] is 35.3%; in the assay listed under Mus musculus [6], 65.2%. For the same compound, the EC50 in the assay listed under Mus musculus [4] came to 14.8 µM.

For `O=C([O-])c1ccccc1C(=O)NCCSCC1O[C@@H]2O[C@@H]3C(CSCCNC(=O)c4ccccc4C(=O)[O-])O[C@H](O[C@@H]4C(CSCCNC(=O)c5ccccc5C(=O)[O-])O[C@H](O[C@@H]5C(CSCCNC(=O)c6ccccc6C(=O)[O-])O[C@H](O[C@@H]6C(CSCCNC(=O)c7ccccc7C(=O)[O-])O[C@H](O[C@@H]7C(CSCCNC(=O)c8ccccc8C(=O)[O-])O[C@H](O[C@@H]8C(CSCCNC(=O)c9ccccc9C(=O)[O-])O[C@H](O[C@@H]9C(CSCCNC(=O)c%10ccccc%10C(=O)[O-])O[C@H](O[C@H]1C(O)C2O)C(O)C9O)C(O)C8O)C(O)C7O)C(O)C6O)C(O)C5O)C(O)C4O)C(O)C3O.[Na+].[Na+].[Na+].[Na+].[Na+].[Na+].[Na+].[Na+]` (some centres undefined), the ED50 with Cavia porcellus [1] was 0.09 µmol/kg. Besides, the Max reversal is 94.5% in the assay with Cavia porcellus [2] and 88.3% in the assay listed under Mus musculus [7]. Further, the EC50 in the assay listed under Mus musculus [4] is 0.1 µM.

As for `O=C([O-])c1cccc(SCC2O[C@@H]3O[C@@H]4C(CO)O[C@H](O[C@@H]5C(CO)O[C@H](O[C@@H]6C(CO)O[C@H](O[C@@H]7C(CO)O[C@H](O[C@@H]8C(CO)O[C@H](O[C@@H]9C(CO)O[C@H](O[C@@H]%10C(CO)O[C@H](O[C@H]2C(O)C3O)C(O)C%10O)C(O)C9O)C(O)C8O)C(O)C7O)C(O)C6O)C(O)C5O)C(O)C4O)c1.[Na+]` (some centres undefined), the ED50 with Cavia porcellus [1] worked out at 2.41 µmol/kg. Besides, the Max reversal stood at 102.7% with Cavia porcellus [5] and 36.1% in the assay listed under Mus musculus [6]. The EC50 in the assay filed under Mus musculus [4] was more than 18 µM.

For the compound `O=C([O-])CCCSCC1O[C@@H]2O[C@@H]3C(CO)O[C@H](O[C@@H]4C(CO)O[C@H](O[C@@H]5C(CO)O[C@H](O[C@@H]6C(CO)O[C@H](O[C@@H]7C(CO)O[C@H](O[C@@H]8C(CO)O[C@H](O[C@@H]9C(CO)O[C@H](O[C@H]1C(O)C2O)C(O)C9O)C(O)C8O)C(O)C7O)C(O)C6O)C(O)C5O)C(O)C4O)C(O)C3O.[Na+]` (some centres undefined), the Max reversal in the assay listed under Mus musculus [6] amounted to 14.4%. In the assay listed under Mus musculus [4], the EC50 is more than 18 µM.

For the compound `O=C([O-])CCCSCC1O[C@@H]2O[C@@H]3C(CSCCCC(=O)[O-])O[C@H](O[C@@H]4C(CSCCCC(=O)[O-])O[C@H](O[C@@H]5C(CSCCCC(=O)[O-])O[C@H](O[C@@H]6C(CSCCCC(=O)[O-])O[C@H](O[C@@H]7C(CSCCCC(=O)[O-])O[C@H](O[C@H]1C(O)C2O)C(O)C7O)C(O)C6O)C(O)C5O)C(O)C4O)C(O)C3O.[Na+].[Na+].[Na+].[Na+].[Na+].[Na+]` (some centres undefined), in the assay with Cavia porcellus [1], the ED50 is more than 16 µmol/kg. For the same compound, the Max reversal in the assay on Cavia porcellus [5] is 3.4%; in the assay listed under Mus musculus [6], 5.3%. Moreover, in the assay filed under Mus musculus [4], the EC50 is more than 18 µM.
